# T cruzi inh = blocks replication of Trypanosoma cruzi | T. cruzi beta-gal in NIH3T3, luminescence, 90 h | inhibition, % (no concentration beside the values) | 300,000 tested, 1.4% active;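 active means mean inhibition across valid replicates above about 55%, limit read from the data; inconclusive means mean below that limit but half or more replicates reach it; inactive means mean below it, under half of replicates reach it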;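 further: signal also drops with host cell toxicity which is not excluded here; 0% = plate median of DMSO wells and 100% = zero luminescence signal; higher percent means less beta-gal luminescence so fewer parasites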
#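 Test system: β-gal T. cruzi (Tulahuen C4) inside NIH/3T3 cells / Quantity: 5,000 cells/well / Measured by: luminescence from GalScreen with 0.05% NP40, read after 60 min / Medium: DMEM plus 2% FBS / Measure: parasite load inhibition, % / Reagent: Tulahuen C4 trypomastigotes, 5000/well / Schedule: co-culture of at least 90 h after 3 h attachment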
# UPR CHOP act = apoptotic UPR (CHOP) activation; CHO-CHOP luciferase reporter, luminescence; percent of tunicamycin response over DMSO baseline; activation, % at 10 µM; 330,000 tested, 0.34% active; AID 449763;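 active means at 10 µM dose, activation of 40% or more, normalized to positive control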;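 further: 100% = tunicamycin at 10 µg/mL and 0% = DMSO alone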
#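 Test system: CHO-CHOP cells, stable luciferase reporter of PERK-eIF2a-CHOP signalling | Quantity: 500 CHO-CHOP cells per well | Buffer or medium: F12 plus 10% serum | Compound dosing: 10 µM single point, 0.5% DMSO | Schedule: 6 h compound treatment, 37 °C | Signal: Luciferase luminescence | Control set: Tunicamycin high control, DMSO low control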
# XBP1 UPR activ = adaptive UPR (XBP1) activation; activation, % at 20 µM; CHO-XBP1 luciferase reporter, IRE1-XBP1 UPR activation, luminescence; percent of tunicamycin response, DMSO as zero; 330,000 tested, 0.33% active;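 active means versus positive control, 20 µM dose yields 30% or more activation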;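 further: 100% = tunicamycin at 10 µg/mL and 0% = DMSO only wells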
#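 Material – CHO cell line with stable XBP1 luciferase reporter · Buffer or medium – F12 plus 10% FBS · Compound – single point, 20 µM final compound, 1% DMSO · Schedule – 16-18 h cell attachment at 37 °C, then 6 h compound exposure · Signal – Steady-Glo luminescence read · Benchmarks – high control tunicamycin 10 µg/mL final, low control DMSO vehicle only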
# Mdm2-MdmX inh = inhibitors of human Mdm2/MdmX interaction. O15151+Q00987. SaOS-2 split-luciferase Mdm2/MdmX complementation, luminescence. inhibition, % at 8 µM. 330,000 tested, 3% active;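 active means inhibition of at least 50% at 8 µM in the primary screen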
# Target sequence (O15151 whole entry, looked up): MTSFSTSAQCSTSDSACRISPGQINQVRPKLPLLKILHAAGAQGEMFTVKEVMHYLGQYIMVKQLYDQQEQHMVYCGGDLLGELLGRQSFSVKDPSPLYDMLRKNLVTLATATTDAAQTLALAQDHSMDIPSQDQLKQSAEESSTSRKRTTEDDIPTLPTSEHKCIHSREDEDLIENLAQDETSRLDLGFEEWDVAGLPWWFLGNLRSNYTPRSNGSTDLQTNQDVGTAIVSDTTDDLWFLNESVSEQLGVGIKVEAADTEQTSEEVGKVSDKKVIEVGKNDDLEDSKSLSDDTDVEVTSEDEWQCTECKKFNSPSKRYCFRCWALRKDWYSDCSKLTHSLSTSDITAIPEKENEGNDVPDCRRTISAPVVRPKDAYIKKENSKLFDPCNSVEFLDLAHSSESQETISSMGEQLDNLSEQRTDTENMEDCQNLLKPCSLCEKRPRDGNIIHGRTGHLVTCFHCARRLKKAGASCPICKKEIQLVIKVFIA
# Target sequence (Q00987 whole entry, looked up): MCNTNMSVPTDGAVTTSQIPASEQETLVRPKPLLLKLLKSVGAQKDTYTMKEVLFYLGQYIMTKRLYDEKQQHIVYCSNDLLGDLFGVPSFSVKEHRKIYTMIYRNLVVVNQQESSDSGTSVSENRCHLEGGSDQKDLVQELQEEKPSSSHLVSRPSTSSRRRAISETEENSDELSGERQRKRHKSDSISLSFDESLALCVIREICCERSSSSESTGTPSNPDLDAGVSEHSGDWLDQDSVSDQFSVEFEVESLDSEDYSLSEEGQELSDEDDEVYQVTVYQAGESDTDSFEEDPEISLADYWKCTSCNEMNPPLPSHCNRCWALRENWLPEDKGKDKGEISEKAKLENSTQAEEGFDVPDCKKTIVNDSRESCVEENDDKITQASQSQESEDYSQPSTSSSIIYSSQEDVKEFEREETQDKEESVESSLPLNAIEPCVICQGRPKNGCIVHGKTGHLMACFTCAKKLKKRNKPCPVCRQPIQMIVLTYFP
# Beta cell apopt = beta cell apoptosis inhibition | INS-1E cytokine-induced death, ATP luminescence, 48 h; percent of positive-control rescue, neutral wells zero | protection from apoptosis, % (test concentration not listed) | 300,000 tested, 0.8% active;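 active means Every replicate reaches about 75%, or at least half do and their mean reaches it too, limit read from the data; inconclusive means At least half of replicates reach the limit but their mean does not; inactive means Under half of replicates reach the limit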;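 further: 0% = cytokine-treated negative control wells and 100% = positive control rescue; higher means more ATP so stronger rescue from cytokine killing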
# CSC inhib = cancer stem cell inhibition. cancer stem cell-like cells viability, luminescence. inhibition, % at 7.5 µM. 300,000 tested, 1.1% active. AID 2717; in the data active means inhibition above about 75%; inconclusive means no clear call, values can overlap the other calls; tested in HMLE shEcad cells
# Mdm2 MdmX conf = human Mdm2/MdmX binding inhibition, confirmed; shares compounds with Mdm2-MdmX inh; luminescent assay; inhibition, % at 8 µM; 10,000 tested, 55% active; in the data active means inhibition above about 40%
# FLuc counter = counter-screen for Mdm2/MdmX inhibitors: full-length luciferase | shares compounds with Mdm2-MdmX inh | inhibition, % at 8 µM | 6,200 tested, 77% active | SaOS-2 full-length luciferase counterscreen, luminescence;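 active means mean inhibition at 8 µM reaching about 37%, which flags the compound as non-specific, limit read from the data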;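 further: p53-null SaOS-2 cells with luciferase driven by a doxycycline-inducible promoter; compound on cells about two nights before reading with doxycycline added after day one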
# * hit, by the source's call; u = inconclusive; x = no result shown. The list is not random: actives were taken first. Their share in the collection is about 5%.
SMILES,T cruzi inh,UPR CHOP act,XBP1 UPR activ,Mdm2-MdmX inh,Beta cell apopt,CSC inhib,Mdm2 MdmX conf,FLuc counter
COc1ccc2oc(C(=O)OCC(=O)N(Cc3ccccc3)C(C)(C)C)c(C)c2c1,-10,2,-3,32,3,2,x,x
Cc1ccc2nc(SCC(=O)Nc3ccccc3N3CCOCC3)c(C#N)cc2c1,-32,1,3,40,23,53,x,x
COc1ccc(C(=O)Nc2cccc3c2CCCC3)cc1,-9,3,-4,51*,4,48,35,74*
CC(C)Oc1ccc(C(CC(=O)O)Cc2ccccc2)cc1 (stereo not drawn),-13,2,1,-13,-2,-3,x,x
COC(=O)c1ccc(COc2ccc(-c3nnn(CC(N)=O)n3)cc2)cc1,-2,0,-3,56*,-1,8,11,x
CCCCC(=O)Nc1ccc(C(=O)NNC(=O)CCc2ccccc2)cc1,6,0,-4,-27,3,21,x,x
CSc1ncccc1C(=O)OCC(=O)c1ccc2c(c1)NC(=O)CO2,-15,9,-2,68*,-12,-2,21,x
COc1cc(CNC2CCCC2)cc(Cl)c1OCc1ccccc1Cl,77*,-2,14,52*,u,80*,35,x
COC(=O)c1ccc(C(C(=O)NCc2ccccc2)N(Cc2cccs2)C(=O)c2cnccn2)cc1 (stereo not drawn),7,0,-1,14,-3,-5,x,x
COc1ccc(Cl)cc1NC(=O)CC(=O)Nc1cc(Cl)ccc1OC,37,0,2,66*,10,-17,17,x
COc1ccc([N+](=O)[O-])cc1NC(=O)CSCc1ccccc1C,5,10,0,-4,3,7,x,x
COc1ccc(CNC(=O)C(c2ccc(C)cc2)N(Cc2cccs2)C(=O)c2ccc3c(c2)OCCO3)cc1 (stereo not drawn),14,1,-3,75*,4,15,75*,60*
Cc1cc(/C=C2/C(=O)NN(c3ccccc3)C2=O)c(C)n1-c1ccc(O)cc1,-7,3,-3,52*,-1,-9,75*,116*
CCSc1ncc(Cl)c(C(=O)Nc2ccccc2)n1,2,-1,-3,16,2,9,x,x
Clc1ccccc1CN(Cc1ccccc1)C(c1cccs1)c1nnnn1C1CCCC1 (stereo not drawn),35,8,0,-6,9,24,x,x
Cc1ccccc1-c1nnc(-c2cccs2)o1,2,5,2,-47,-3,-3,x,x
Cc1ccc(C)c(SCC(=O)OCC(=O)c2ccco2)c1,-11,-3,-4,-19,-4,-6,x,x
COC(=O)C(NC(=O)c1ccc(Cl)cc1)(Nc1nc(C)cs1)C(F)(F)F (stereo not drawn),-12,0,-2,25,-8,-5,x,x
CC1(C)CC(NC(=O)c2ccccc2)CC(C)(C)N1,-1,2,-2,10,-9,-11,x,x
COc1cccc(NC(=O)COC(=O)CCn2c(C)csc2=O)c1,-9,0,-4,18,-1,1,x,x
Cn1c(=O)cc(OCCCC(=O)NCc2ccc(F)cc2Cl)c2ccccc21,0,0,1,57*,-2,-7,20,x
Clc1cccc(OCCN2CCN(CCOc3cccc(Cl)c3)CC2)c1,51,-2,2,69*,20,36,35,x
COc1cc(-c2nnc(NC(=O)CCS(=O)(=O)c3ccc(F)cc3)o2)cc(OC)c1OC,-5,0,0,72*,x,7,69*,48*
Cc1cc(NC(c2ccc(Cl)cc2)c2ccc3cccnc3c2O)no1 (stereo not drawn),37,8,1,63*,x,101*,82*,27
O=C(CSc1nc2ccccc2c(=O)n1-c1ccc(Cl)cc1)N/N=C/C=C/c1ccccc1[N+](=O)[O-],24,2,-2,3,6,x,x,x
SMILES,T cruzi inh,UPR CHOP act,XBP1 UPR activ,Mdm2-MdmX inh,Beta cell apopt,CSC inhib,Mdm2 MdmX conf,FLuc counter
CC(C)NC(=O)CSc1nc(-c2cccs2)cc(-c2ccccc2)c1C#N,12,1,0,35,4,-17,x,x
O=c1cc(-c2c(F)c(F)c(F)c(F)c2F)oc2c(F)c(F)c(F)c(F)c12,61*,-9,-5,100*,107*,101*,99*,1
COc1cccc(NC(=O)CN(C)C(=O)c2cc(-c3ccc(F)cc3)nc3ccccc23)c1,39,3,-2,62*,6,7,34,x
CCN(CC(=O)NCc1cccs1)C(=O)c1ccc(-c2cccc(C(F)(F)F)c2)o1,0,1,-3,12,x,-8,x,x
N=c1c(-c2nc3ccccc3[nH]2)cc(C(=O)c2cccs2)nn1-c1ccc(Cl)cc1,43,2,1,63*,37,31,30,x
CSc1nnc(C)c(/C=C/NOCc2ccc(Cl)cc2)n1,-4,-1,-3,25,-1,-8,x,x
O=C(NCc1ccccc1)Nc1cccn(Cc2ccc(Cl)cc2)c1=O,7,0,3,38,2,x,x,x
CC1CCc2[nH]c3ccc(C(=O)N4CCCC(C(F)(F)F)C4)cc3c2C1 (stereo not drawn),26,2,2,15,6,18,x,x
O=C1CC(=Nc2ccccc2)NN1c1ccccc1,-1,5,4,58*,21,130*,1,x
COc1ccc(N2CCN(Cc3nc4scc(-c5ccccc5)c4c(=O)[nH]3)CC2)cc1,7,-2,-5,12,3,14,x,x
Cc1[nH]c2c(ccc3ccccc32)c1C1C(CCN)C1(C)C (stereo not drawn),65*,1,7,61*,u,62,40*,77*
O=C(N/N=C/c1ccc([N+](=O)[O-])s1)c1cccc(Br)c1,93*,-2,1,77*,60,16,68*,38*
Cn1cc(/C=N/NC(=O)c2cccc([N+](=O)[O-])c2)c2ccccc21,7,5,9,61*,3,-11,-8,x
CCCNC(=O)c1ccc(C2SCC(=O)N2CCc2ccccc2)cc1 (stereo not drawn),13,0,-3,-19,7,-5,x,x
Cc1nnc(SCC(=O)Nc2nc(-c3ccc(F)cc3)cs2)[nH]c1=O,-26,1,3,-7,-4,-6,x,x
Cc1cccc(OCCOC(=O)c2c(-c3ccccc3)noc2C)c1,11,0,-6,55*,32,x,38,x
COc1ccc(OC)c2sc(NC(=O)CCS(=O)(=O)c3ccccc3)nc12,-61,0,-1,98*,25,109*,77*,24
